# Results taken from ChEMBL document CHEMBL1157526, “Development of novel beta-amyloid probes based on 3,5-diphenyl-1,2,4-oxadiazole” (Bioorg Med Chem, 2008).
# Experiments:
# [1] = Displacement of [125I]IMPY from amyloid beta (1-42) aggregates
# Method in brief: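 Synthetic Aβ(1–42) dissolved at 0.25 mg/mL in 10 mM sodium phosphate, 1 mM EDTA, pH 7.4, aggregated 42 h at 37 °C with gentle constant shaking. Competition against [125I]IMPY (2200 Ci/mmol, >95% radiochemical purity). Filter-bound radioactivity gamma-counted, specific binding under 15% of total. IC50 from displacement curves, Ki by Cheng-Prusoff. Mean ± SEM of 3–6 independent experiments.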
# Liver [2] = test: Biodistribution in ddY mouse liver at 0.5 uCi, iv after 30 mins; type: ADME, organism-based; settings: in vivo, 0.5 h
# Method in brief: (§1)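 Normal male-unspecified ddY mice (5-week-old, 22–25 g) given radioiodinated ligand by tail-vein injection, killed at set times post-injection. Organs removed and weighed, radioactivity counted in a gamma counter. Expressed as % injected dose per gram, stomach as % injected dose per organ. Mean (s.d.) of 3–5 animals per time point.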
# Heart [3] = test: Biodistribution in ddY mouse heart at 0.5 uCi, iv after 60 mins; type: ADME, organism-based; settings: in vivo, 1 h; method in brief: as §1
# Spleen [4] = test: Biodistribution in ddY mouse spleen at 0.5 uCi, iv after 2 mins; type: ADME, organism-based; settings: in vivo; method in brief: as §1
# Brain [5] = test: Biodistribution in ddY mouse brain at 0.5 uCi, iv after 2 mins; type: ADME, organism-based; settings: in vivo; method in brief: as §1
# Intestine [6] = test: Biodistribution in ddY mouse intestine at 0.5 uCi, iv after 60 mins; type: ADME, organism-based; settings: in vivo, 1 h; method in brief: as §1
# Kidney [7] = test: Biodistribution in ddY mouse kidney at 0.5 uCi, iv after 60 mins; type: ADME, organism-based; settings: in vivo, 1 h; method in brief: as §1
# Pancreas [8] = test: Biodistribution in ddY mouse pancreas at 0.5 uCi, iv after 2 mins; type: ADME, organism-based; settings: in vivo; method in brief: as §1
# Liver [9] = test: Biodistribution in ddY mouse liver at 0.5 uCi, iv after 10 mins; type: ADME, organism-based; settings: in vivo; method in brief: as §1
# Kidney [10] = test: Biodistribution in ddY mouse kidney at 0.5 uCi, iv after 30 mins; type: ADME, organism-based; settings: in vivo, 0.5 h; method in brief: as §1
# Stomach [11] = test: Biodistribution in ddY mouse stomach at 0.5 uCi, iv after 30 mins; type: ADME, organism-based; settings: in vivo, 0.5 h; method in brief: as §1
# Pancreas [12] = test: Biodistribution in ddY mouse pancreas at 0.5 uCi, iv after 60 mins; type: ADME, organism-based; settings: in vivo, 1 h; method in brief: as §1
# Blood [13] = test: Biodistribution in ddY mouse blood at 0.5 uCi, iv after 30 mins; type: ADME, organism-based; settings: in vivo, 0.5 h; method in brief: as §1
# Stomach [14] = test: Biodistribution in ddY mouse stomach at 0.5 uCi, iv after 60 mins; type: ADME, organism-based; settings: in vivo, 1 h; method in brief: as §1
# Blood [15] = test: Biodistribution in ddY mouse blood at 0.5 uCi, iv after 10 mins; type: ADME, organism-based; settings: in vivo; method in brief: as §1
# Heart [16] = test: Biodistribution in ddY mouse heart at 0.5 uCi, iv after 30 mins; type: ADME, organism-based; settings: in vivo, 0.5 h; method in brief: as §1
# Brain [17] = test: Biodistribution in ddY mouse brain at 0.5 uCi, iv after 60 mins; type: ADME, organism-based; settings: in vivo, 1 h; method in brief: as §1
# Liver [18] = test: Biodistribution in ddY mouse liver at 0.5 uCi, iv after 2 mins; type: ADME, organism-based; settings: in vivo; method in brief: as §1
# Heart [19] = test: Biodistribution in ddY mouse heart at 0.5 uCi, iv after 10 mins; type: ADME, organism-based; settings: in vivo; method in brief: as §1
# Stomach [20] = test: Biodistribution in ddY mouse stomach at 0.5 uCi, iv after 2 mins; type: ADME, organism-based; settings: in vivo; method in brief: as §1
# Intestine [21] = test: Biodistribution in ddY mouse intestine at 0.5 uCi, iv after 30 mins; type: ADME, organism-based; settings: in vivo, 0.5 h; method in brief: as §1
# Spleen [22] = test: Biodistribution in ddY mouse spleen at 0.5 uCi, iv after 10 mins; type: ADME, organism-based; settings: in vivo; method in brief: as §1
# Intestine [23] = test: Biodistribution in ddY mouse intestine at 0.5 uCi, iv after 2 mins; type: ADME, organism-based; settings: in vivo; method in brief: as §1
# Blood [24] = test: Biodistribution in ddY mouse blood at 0.5 uCi, iv after 2 mins; type: ADME, organism-based; settings: in vivo; method in brief: as §1
# Spleen [25] = test: Biodistribution in ddY mouse spleen at 0.5 uCi, iv after 60 mins; type: ADME, organism-based; settings: in vivo, 1 h; method in brief: as §1
# Blood [26] = test: Biodistribution in ddY mouse blood at 0.5 uCi, iv after 60 mins; type: ADME, organism-based; settings: in vivo, 1 h; method in brief: as §1
# Spleen [27] = test: Biodistribution in ddY mouse spleen at 0.5 uCi, iv after 30 mins; type: ADME, organism-based; settings: in vivo, 0.5 h; method in brief: as §1
# Pancreas [28] = test: Biodistribution in ddY mouse pancreas at 0.5 uCi, iv after 30 mins; type: ADME, organism-based; settings: in vivo, 0.5 h; method in brief: as §1
# Heart [29] = test: Biodistribution in ddY mouse heart at 0.5 uCi, iv after 2 mins; type: ADME, organism-based; settings: in vivo; method in brief: as §1
# Stomach [30] = test: Biodistribution in ddY mouse stomach at 0.5 uCi, iv after 10 mins; type: ADME, organism-based; settings: in vivo; method in brief: as §1
# Brain [31] = test: Biodistribution in ddY mouse brain at 0.5 uCi, iv after 30 mins; type: ADME, organism-based; settings: in vivo, 0.5 h; method in brief: as §1
# Kidney [32] = test: Biodistribution in ddY mouse kidney at 0.5 uCi, iv after 10 mins; type: ADME, organism-based; settings: in vivo; method in brief: as §1
# Intestine [33] = test: Biodistribution in ddY mouse intestine at 0.5 uCi, iv after 10 mins; type: ADME, organism-based; settings: in vivo; method in brief: as §1
# Kidney [34] = test: Biodistribution in ddY mouse kidney at 0.5 uCi, iv after 2 mins; type: ADME, organism-based; settings: in vivo; method in brief: as §1
# Brain [35] = test: Biodistribution in ddY mouse brain at 0.5 uCi, iv after 10 mins; type: ADME, organism-based; settings: in vivo; method in brief: as §1
# Pancreas [36] = test: Biodistribution in ddY mouse pancreas at 0.5 uCi, iv after 10 mins; type: ADME, organism-based; settings: in vivo; method in brief: as §1
# Liver [37] = test: Biodistribution in ddY mouse liver at 0.5 uCi, iv after 60 mins; type: ADME, organism-based; settings: in vivo, 1 h; method in brief: as §1
Structure (SMILES),Drug uptake (Liver [2]),Drug uptake (Heart [3]),Drug uptake (Spleen [4]),Drug uptake (Brain [5]),Drug uptake (Intestine [6]),Drug uptake (Kidney [7]),Drug uptake (Pancreas [8]),Drug uptake (Liver [9]),Drug uptake (Kidney [10]),Drug uptake (Stomach [11]),Drug uptake (Pancreas [12]),Drug uptake (Blood [13]),Drug uptake (Stomach [14]),Drug uptake (Blood [15]),Drug uptake (Heart [16]),Drug uptake (Brain [17]),Drug uptake (Liver [18]),Drug uptake (Heart [19]),Drug uptake (Stomach [20]),Drug uptake (Intestine [21]),other results
COc1ccc(-c2nc(-c3ccc(I)cc3)no2)cc1,,,,,,,,,,,,,,,,,,,,,Ki [1]: 4.3 nM
CN(C)c1ccc(-c2nc(-c3ccc([125I])cc3)no2)cc1,5.89 % ID/g,1.24 % ID/g,6.26 % ID/g,1.07 % ID/g,5.37 % ID/g,3.31 % ID/g,3.17 % ID/g,8.27 % ID/g,4.81 % ID/g,4.8 % ID/organ,2.47 % ID/g,1.79 % ID/g,5.75 % ID/organ,2.41 % ID/g,2.2 % ID/g,2.32 % ID/g,13.94 % ID/g,4.81 % ID/g,1.28 % ID/organ,4.12 % ID/g,Drug uptake (Spleen [22]): 4.56 % ID/g; Drug uptake (Intestine [23]): 1.59 % ID/g; Drug uptake (Blood [24]): 5.42 % ID/g; Drug uptake (Spleen [25]): 2.41 % ID/g; Drug uptake (Blood [26]): 1.56 % ID/g; Drug uptake (Spleen [27]): 3.11 % ID/g; Drug uptake (Pancreas [28]): 2.86 % ID/g; Drug uptake (Heart [29]): 11.04 % ID/g; Drug uptake (Stomach [30]): 3.28 % ID/organ; Drug uptake (Brain [31]): 2.23 % ID/g; Drug uptake (Kidney [32]): 7.67 % ID/g; Drug uptake (Intestine [33]): 2.4 % ID/g; Drug uptake (Kidney [34]): 7.83 % ID/g; Drug uptake (Brain [35]): 1.45 % ID/g; Drug uptake (Pancreas [36]): 3.8 % ID/g; Drug uptake (Liver [37]): 5.15 % ID/g
COc1ccc(-c2nc(-c3ccc([125I])cc3)no2)cc1,6.13 % ID/g,1.35 % ID/g,4.41 % ID/g,2.06 % ID/g,8.21 % ID/g,2.95 % ID/g,4.55 % ID/g,9.35 % ID/g,3.85 % ID/g,2.46 % ID/organ,1.45 % ID/g,1.23 % ID/g,3.16 % ID/organ,1.63 % ID/g,1.84 % ID/g,2.01 % ID/g,11.92 % ID/g,4.44 % ID/g,0.62 % ID/organ,6.62 % ID/g,Drug uptake (Spleen [22]): 3.62 % ID/g; Drug uptake (Intestine [23]): 1.7 % ID/g; Drug uptake (Blood [24]): 1.96 % ID/g; Drug uptake (Spleen [25]): 1.34 % ID/g; Drug uptake (Blood [26]): 1.12 % ID/g; Drug uptake (Spleen [27]): 2.13 % ID/g; Drug uptake (Pancreas [28]): 2.84 % ID/g; Drug uptake (Heart [29]): 11.3 % ID/g; Drug uptake (Stomach [30]): 1.64 % ID/organ; Drug uptake (Brain [31]): 2.82 % ID/g; Drug uptake (Kidney [32]): 6.22 % ID/g; Drug uptake (Intestine [33]): 3.53 % ID/g; Drug uptake (Kidney [34]): 8.77 % ID/g; Drug uptake (Brain [35]): 2.76 % ID/g; Drug uptake (Pancreas [36]): 4.94 % ID/g; Drug uptake (Liver [37]): 4.44 % ID/g
Nc1ccc(-c2nc(-c3ccc(I)cc3)no2)cc1,,,,,,,,,,,,,,,,,,,,,Ki [1]: 14.2 nM
Nc1ccc(-c2nc(-c3ccc([125I])cc3)no2)cc1,14.89 % ID/g,3.51 % ID/g,6.13 % ID/g,1.61 % ID/g,8.33 % ID/g,5.15 % ID/g,3.69 % ID/g,17.37 % ID/g,5.86 % ID/g,4.05 % ID/organ,2.83 % ID/g,3.09 % ID/g,5.15 % ID/organ,2.32 % ID/g,3.48 % ID/g,3.29 % ID/g,21.36 % ID/g,4.02 % ID/g,0.92 % ID/organ,5.84 % ID/g,Drug uptake (Spleen [22]): 8.87 % ID/g; Drug uptake (Intestine [23]): 1.5 % ID/g; Drug uptake (Blood [24]): 4.55 % ID/g; Drug uptake (Spleen [25]): 5.02 % ID/g; Drug uptake (Blood [26]): 2.99 % ID/g; Drug uptake (Spleen [27]): 6.89 % ID/g; Drug uptake (Pancreas [28]): 3.36 % ID/g; Drug uptake (Heart [29]): 9.29 % ID/g; Drug uptake (Stomach [30]): 1.7 % ID/organ; Drug uptake (Brain [31]): 3.32 % ID/g; Drug uptake (Kidney [32]): 6.94 % ID/g; Drug uptake (Intestine [33]): 3.08 % ID/g; Drug uptake (Kidney [34]): 8.24 % ID/g; Drug uptake (Brain [35]): 2.48 % ID/g; Drug uptake (Pancreas [36]): 3.88 % ID/g; Drug uptake (Liver [37]): 12.33 % ID/g
